Assay results gathered from unrelated publications.
Compare with care: the assays were run in different laboratories.

Structure (SMILES) | test | test system | conditions | endpoint | result
O=C(O)C1CCN(c2ncc(-c3ccc4c(c3)OCCCO4)s2)CC1 |  | male Swiss mouse, plasma | oral, 30 mg/kg, 12 h, single dose | concentration | 1640 ng/mL
c1ccc(-c2nc(N3CCC(c4ccccn4)C3)c3ccccc3n2)nc1 (stereo not shown) |  | female BALB/c mouse, plasma | oral, 50 mg/kg, 8 h | concentration | 19.6 ng/mL
c1cnc2ccc(Nc3nc(NC4CC4)c4nc[nH]c4n3)cc2c1 |  | human, plasma | oral, 200 mg/m², patients | MRT(0-t) | 5.7 h
CC(C)CN(C[C@@H](O)[C@H](Cc1ccccc1)NC(=O)O[C@H]1CO[C@H]2OCC[C@H]21)S(=O)(=O)c1ccc(N)cc1 |  | BALB/c mouse, brain | intravenous, 25 mg/kg, 6 h | concentration | 1.85 ng/g
CC[C@H](C)[C@@H]1NC(=O)[C@@](C)(NC(=O)[C@H](CCCNC(=N)N)NC(=O)[C@H](CC(C)C)NC(=O)[C@@H](NC(=O)[C@H](CCC(N)=O)NC(=O)[C@H](CC(C)C)NC(C)=O)[C@@H](C)O)CCCC=CCCC[C@@](C)(C(=O)N[C@@H](CC(C)C)C(=O)N[C@@H](Cc2ccc3ccccc3c2)C(N)=O)NC(=O)[C@H](CCCNC(=N)N)NC(=O)[C@H](CCC(N)=O)NC1=O |  | male BALB/c mouse, plasma | intramuscular, 5 mg/kg | half-life | 10.6 h
CC(C)(O)c1ccccc1-c1ccc2[nH]c(/C=C/c3ccc(C(F)(F)F)cc3)nc2c1 |  | male human, plasma | oral, 50 mg, single dose, fasted, healthy volunteers | MRT | 99.5 h
N#CN1C[C@H](n2nc(-c3ccc(Oc4ccc(Cl)cn4)cc3)c(C(N)=O)c2N)CCC12CC2 |  | human, plasma | oral, 600 mg, fed | MRT | 33 h
CC(C)(C)c1ccc(O)c(CN(Cc2cc(C(C)(C)C)ccc2O)C2CCC(NC(N)=O)CC2)c1 (stereo not shown) |  | male C57BL/6 mouse, brain | intraperitoneal, 5 mg/kg, single dose | half-life | 7.1 h
CCCN(CCC)CCc1cccc2c1CC(=O)N2 | metabolic stability | dog, hepatocytes | 1 µM | hepatocyte CLint | 16.3 µL/min/10⁶ cells
O=c1c(O)c(-c2ccc(O)c(O)c2)oc2cc(O)cc(O)c12 |  | human, plasma | oral, 500 mg, single dose, fasted, healthy volunteers | MRT(0-t) | 6.84 h
CS(=O)(=O)CCC#N |  | human, plasma | oral, 1000 mg, single dose, fasted | MRT | 32.5 h
Oc1cccc(CCc2ccccc2)c1 | HPLC |  |  | chromatographic logP | > 3.14
O=C1NN=C(N=Cc2ccccc2O)C1=NNn1c(-c2ccccc2)nc2ccccc2c1=O |  |  |  | logP | 3.68
COc1cc(O)cc(/C=C/c2ccccc2)c1 | HPLC |  |  | chromatographic logP | > 3.14
O=S(=O)(c1ccc(-c2ccc3nccc(Nc4ccncn4)c3c2)cc1)N1CCOCC1 |  | female BALB/c mouse, plasma | intraperitoneal, 10 mg/kg, 1 h | concentration | 1290 ng/mL
CC1=NN(CNc2ccccc2)C(=O)C1=NNn1c(-c2ccccc2)nc2ccccc2c1=O |  |  |  | logP | 4.49
CC(C)Oc1cccc(-c2cnc(N3CCC(C(N)=O)CC3)s2)c1 |  | male Swiss mouse, plasma | oral, 30 mg/kg, 2 h, single dose | concentration | 206 ng/mL
Cc1ccc(C(CC(=O)c2ccc(Oc3ccccc3)c(O)c2)C(N)=O)cc1 (stereo not shown) | HPLC |  |  | chromatographic logP | 4.06
Oc1cccc(/C=C/c2ccccc2)c1 | HPLC |  |  | chromatographic logP | > 3.14
O=c1nc(N2CCN(CC3CCCCC3)CC2)sc2c([N+](=O)[O-])cc(C(F)(F)F)cc12 |  | CD-1 mouse, plasma | oral, 100 mg/kg, 15 min | concentration | 2280 ng/mL
CC(C)(Nc1nc(-c2ccccn2)nc2ccccc12)c1ccccn1 |  | female BALB/c mouse, plasma | oral, 50 mg/kg, 8 h | concentration | 5860 ng/mL
CC1=NN(CNc2ccccn2)C(=O)C1=NNn1c(-c2ccccc2)nc2ccccc2c1=O |  |  |  | logP | 3.87
